From paper PMC2832854 (NeuroImage, 2009)
“And” between values parts separate entries of the source, which are not always exact repeats. Equal entries are not always repeated. Where two headings read alike, the source gives them in different places. Each block holds one compound with its values, some of them ahead of it.

Experiments:
TSPO [1] = format: binding, human; conditions: for Ki: read-out: KI of PBR28, displacement of [3H]PK 11195, mean ± SD; for Specific Binding: single radioligand concentration normalized to 0.5 nM, displacer PBR28
TSPO [2] = conditions: read-out: KI to monkey brain, ref Briard et al., 2008; cited from earlier work
ABCB1 (P-glycoprotein) = ABCB1 (P-glycoprotein) (Homo sapiens, UniProt P08183); format: cell-based; conditions: 5 nM radioligand
ABCC1 = ABCC1 (Homo sapiens, UniProt P33527); assay: Substrate specificity: radioligand accumulation in MCF-7 / MCF-7/VP16 cells; format: cell-based; conditions: 5 nM radioligand
ABCG2 = molecular target: T1, ABCG2 (Homo sapiens, UniProt Q9UNQ0); assay: Substrate specificity: radioligand accumulation in H460 / H460/MX20 cells; format: cell-based; conditions: 5 nM radioligand
T1 sequence (Q9UNQ0 1-655): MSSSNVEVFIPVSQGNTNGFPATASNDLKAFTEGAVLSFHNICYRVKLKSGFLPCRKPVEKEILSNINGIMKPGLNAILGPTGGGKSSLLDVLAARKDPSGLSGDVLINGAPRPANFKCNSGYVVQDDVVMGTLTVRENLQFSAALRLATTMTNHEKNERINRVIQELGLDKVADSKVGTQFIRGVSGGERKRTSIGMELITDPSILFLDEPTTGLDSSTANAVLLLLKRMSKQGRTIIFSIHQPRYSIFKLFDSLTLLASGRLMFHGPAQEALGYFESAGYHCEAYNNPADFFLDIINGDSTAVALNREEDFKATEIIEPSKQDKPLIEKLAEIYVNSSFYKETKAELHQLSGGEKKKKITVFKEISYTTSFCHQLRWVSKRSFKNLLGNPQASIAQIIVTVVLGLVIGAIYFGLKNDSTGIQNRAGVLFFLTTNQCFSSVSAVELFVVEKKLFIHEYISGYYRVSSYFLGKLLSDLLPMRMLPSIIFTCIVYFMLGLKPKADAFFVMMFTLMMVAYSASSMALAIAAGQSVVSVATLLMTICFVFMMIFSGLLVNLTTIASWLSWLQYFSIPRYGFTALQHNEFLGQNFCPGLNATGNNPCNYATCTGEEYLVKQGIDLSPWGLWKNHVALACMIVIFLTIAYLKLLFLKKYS

[3] = tested on: 18 kDa translocator protein (TSPO); assay: Human whole-body PET imaging, organ uptake in binders and non-binders; format: in vivo; conditions: for Organ uptake (area under time-activity curve): 5 to 20 min
TSPO [4] = conditions: 0 to 120 min, ref Imaizumi et al., 2008, cited from earlier work
TSPO [5] = conditions: cited from earlier work
TSPO [6] = format: in vivo, rhesus monkeys (Macaca mulatta); conditions: for Decrease of area under the curve by pre-blockade: 0 to 120 min, nonradioactive PBR28; for Time at which uptake declined to 50% of peak: after pre-blockade
Outline: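 Two male rhesus monkeys (13.2 ± 2.1 kg) each had two scans. The baseline scan followed i.v. 11C-labelled TSPO radioligand (276 ± 8 MBq, posterior tibial vein). The second followed unlabelled TSPO ligand 5 mg/kg i.v. given 30 min before radioligand (277 ± 21 MBq). 2D dynamic whole-body PET covered 4 segments, head to upper thigh, in 22 frames (75 s–15 min) over 120 min. Organ SUV curves were integrated over 5–20 and 0–120 min.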

TSPO [7] = format: in vivo, rhesus monkeys
[8] = saturation curve, homologous displacement, binders

Chain of ABCB1 (P-glycoprotein) (P08183 whole entry): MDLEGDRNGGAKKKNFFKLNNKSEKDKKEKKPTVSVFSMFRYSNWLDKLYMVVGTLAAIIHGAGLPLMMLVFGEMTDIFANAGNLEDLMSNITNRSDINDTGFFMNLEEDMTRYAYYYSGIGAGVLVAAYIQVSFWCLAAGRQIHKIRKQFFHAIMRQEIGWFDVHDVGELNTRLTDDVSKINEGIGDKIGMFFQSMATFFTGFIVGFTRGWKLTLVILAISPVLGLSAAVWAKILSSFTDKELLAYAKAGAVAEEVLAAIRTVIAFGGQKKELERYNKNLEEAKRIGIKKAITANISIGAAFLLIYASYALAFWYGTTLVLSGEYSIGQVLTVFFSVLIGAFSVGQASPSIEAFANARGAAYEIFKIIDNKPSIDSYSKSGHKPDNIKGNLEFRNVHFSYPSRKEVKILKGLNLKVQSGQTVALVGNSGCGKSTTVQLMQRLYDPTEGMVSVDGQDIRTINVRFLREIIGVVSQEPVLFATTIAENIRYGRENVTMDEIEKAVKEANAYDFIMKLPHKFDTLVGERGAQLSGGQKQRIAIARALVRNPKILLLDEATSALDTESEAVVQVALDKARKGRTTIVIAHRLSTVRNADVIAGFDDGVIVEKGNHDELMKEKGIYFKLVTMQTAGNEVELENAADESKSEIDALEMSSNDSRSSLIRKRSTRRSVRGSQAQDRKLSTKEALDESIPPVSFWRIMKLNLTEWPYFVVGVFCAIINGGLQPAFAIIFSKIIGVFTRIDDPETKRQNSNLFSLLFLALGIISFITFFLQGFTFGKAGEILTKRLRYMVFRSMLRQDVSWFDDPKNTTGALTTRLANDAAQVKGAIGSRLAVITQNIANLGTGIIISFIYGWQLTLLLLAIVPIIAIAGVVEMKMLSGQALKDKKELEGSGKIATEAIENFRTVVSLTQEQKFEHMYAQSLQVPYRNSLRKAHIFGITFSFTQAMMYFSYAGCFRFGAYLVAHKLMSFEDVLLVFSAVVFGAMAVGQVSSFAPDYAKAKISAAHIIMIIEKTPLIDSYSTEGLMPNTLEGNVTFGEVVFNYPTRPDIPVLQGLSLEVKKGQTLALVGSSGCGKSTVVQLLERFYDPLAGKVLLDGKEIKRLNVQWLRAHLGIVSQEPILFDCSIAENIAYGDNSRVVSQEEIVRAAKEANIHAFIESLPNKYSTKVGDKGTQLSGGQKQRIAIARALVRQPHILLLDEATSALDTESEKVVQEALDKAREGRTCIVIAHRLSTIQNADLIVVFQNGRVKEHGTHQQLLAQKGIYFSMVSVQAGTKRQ
Chain of ABCC1 (P33527 whole entry): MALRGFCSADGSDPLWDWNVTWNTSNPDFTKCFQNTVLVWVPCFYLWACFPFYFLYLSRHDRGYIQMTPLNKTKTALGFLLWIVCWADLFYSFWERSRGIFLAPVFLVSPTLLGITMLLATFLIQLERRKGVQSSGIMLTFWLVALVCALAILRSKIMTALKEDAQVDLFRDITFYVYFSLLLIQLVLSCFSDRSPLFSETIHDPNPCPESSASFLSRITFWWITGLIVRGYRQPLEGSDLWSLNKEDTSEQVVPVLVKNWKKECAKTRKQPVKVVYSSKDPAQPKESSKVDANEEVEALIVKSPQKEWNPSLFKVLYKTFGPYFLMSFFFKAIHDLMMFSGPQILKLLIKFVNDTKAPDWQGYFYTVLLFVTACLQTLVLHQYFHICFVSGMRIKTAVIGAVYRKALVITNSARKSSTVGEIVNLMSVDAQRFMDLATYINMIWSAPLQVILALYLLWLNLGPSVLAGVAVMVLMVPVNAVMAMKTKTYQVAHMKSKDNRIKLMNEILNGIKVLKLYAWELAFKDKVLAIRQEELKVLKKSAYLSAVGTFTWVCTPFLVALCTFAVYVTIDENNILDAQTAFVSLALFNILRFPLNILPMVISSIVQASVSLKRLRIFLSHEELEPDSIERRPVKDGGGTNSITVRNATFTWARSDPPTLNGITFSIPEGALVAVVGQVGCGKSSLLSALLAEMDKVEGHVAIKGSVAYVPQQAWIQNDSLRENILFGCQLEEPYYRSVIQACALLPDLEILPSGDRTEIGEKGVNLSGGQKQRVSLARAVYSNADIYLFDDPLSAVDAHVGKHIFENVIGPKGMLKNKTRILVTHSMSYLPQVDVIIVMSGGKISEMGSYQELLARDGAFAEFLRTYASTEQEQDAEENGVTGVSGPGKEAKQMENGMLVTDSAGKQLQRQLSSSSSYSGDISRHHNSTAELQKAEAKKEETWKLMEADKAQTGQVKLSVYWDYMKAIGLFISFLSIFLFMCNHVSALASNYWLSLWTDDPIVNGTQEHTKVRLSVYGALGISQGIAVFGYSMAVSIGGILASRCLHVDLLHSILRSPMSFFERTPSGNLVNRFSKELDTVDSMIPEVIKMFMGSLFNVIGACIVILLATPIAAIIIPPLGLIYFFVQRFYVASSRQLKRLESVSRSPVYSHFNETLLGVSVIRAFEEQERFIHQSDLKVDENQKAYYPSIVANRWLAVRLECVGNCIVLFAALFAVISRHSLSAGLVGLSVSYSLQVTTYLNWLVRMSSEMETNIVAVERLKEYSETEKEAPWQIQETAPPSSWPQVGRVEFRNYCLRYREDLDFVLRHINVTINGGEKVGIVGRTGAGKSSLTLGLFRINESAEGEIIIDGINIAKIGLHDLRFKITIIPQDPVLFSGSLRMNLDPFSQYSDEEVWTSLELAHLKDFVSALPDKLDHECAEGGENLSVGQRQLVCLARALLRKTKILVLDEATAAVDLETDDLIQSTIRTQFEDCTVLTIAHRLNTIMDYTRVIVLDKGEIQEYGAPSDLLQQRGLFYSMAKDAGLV

SMILES: COc1ccccc1CN(C(C)=O)c1cnccc1Oc1ccccc1 [PBR28]
Ki (TSPO [1]; binders): 6.1 ± 6.4 nM
Ki (TSPO [1]; non-binders): 67 nM and 67.4 nM
Ki (TSPO [2]): 0.94 nM

SMILES: COc1ccccc1CN(C(C)=O)c1cnccc1Oc1ccccc1 [[^3H]PBR28] [listing 1 of 2 here]
Substrate for transporter (ABCB1 (P-glycoprotein)): neither [^3H]PK 11195 nor [^3H]PBR8 was a substrate
Substrate for transporter (ABCC1): neither [^3H]PK 11195 nor [^3H]PBR8 was a substrate
Substrate for transporter (ABCG2): neither [^3H]PK 11195 nor [^3H]PBR8 was a substrate

Organ uptake (area under time-activity curve) ([3]; brain, binders (n = 5)): 27.3 ± 3.4 SUV • min
Organ uptake (area under time-activity curve) ([3]; brain, non-binders (n = 5)): 13.8 ± 1.3 SUV • min
Organ uptake (area under time-activity curve) ([3]; heart, binders (n = 5)): 72.3 ± 10.3 SUV • min
Organ uptake (area under time-activity curve) ([3]; heart, non-binders (n = 5)): 29.7 ± 4.7 SUV • min
Organ uptake (area under time-activity curve) ([3]; kidney, binders (n = 5)): 109.3 ± 12.9 SUV • min
Organ uptake (area under time-activity curve) ([3]; kidney, non-binders (n = 5)): 33.4 ± 15.5 SUV • min
Organ uptake (area under time-activity curve) ([3]; lung, binders (n = 5)): 44.9 ± 6.5 SUV • min
Organ uptake (area under time-activity curve) ([3]; lung, non-binders (n = 5)): 13.6 ± 2.0 SUV • min
Organ uptake (area under time-activity curve) ([3]; spleen, binders (n = 5)): 131.6 ± 19.3 SUV • min
Organ uptake (area under time-activity curve) ([3]; spleen, non-binders (n = 5)): 34.1 ± 11.0 SUV • min
SMILES: CC(=O)N(Cc1ccccc1O[11CH3])c1cnccc1Oc1ccccc1 [[^11C]PBR28]
Uptake lower in non-binders than in binders ([3]; all five organs with high densities of TSPO (lung, heart, brain, kidney, spleen)): 50% to 75%
Decrease of area under the curve by pharmacological blockade (TSPO [4]; brain): 42%
Decrease of area under the curve by pharmacological blockade (TSPO [4]; kidney): 50%
Decrease of area under the curve by pharmacological blockade (TSPO [4]; lung): 70%
Share of uptake in monkey brain that is specific (TSPO [5]; ref Imaizumi et al., 2008): More than 90%

SMILES: COc1ccccc1CN(C(C)=O)c1cnccc1Oc1ccccc1 [[^3H]PBR28] [listing 2 of 2 here]
Specific binding, fold lower in non-binders than in binders (TSPO [1]; eight non-binders vs ten binders, single radioligand concentration): 36 fold
Affinity for TSPO, fold lower in non-binders than in binders (TSPO [1]; leukocyte membranes): more than ten-fold lower affinity
Bmax (TSPO [1]; [8]): 16.9 ± 8.0 pmol / mg protein
Kd (TSPO [1]; [8]): 1.8 ± 0.6 nM
Specific Binding (TSPO [1]; binders): 7.2 ± 2.2 pmol / mg protein

SMILES: CCC(C)N(C)C(=O)c1cc2ccccc2c(-c2ccccc2Cl)n1 (stereo not shown) [[^3H]PK 11195]
Bmax (TSPO [1]; [8]): 10.4 ± 7.1 pmol / mg protein
Bmax (TSPO [1]; saturation curve, homologous displacement, non-binders): 15.1 ± 12.0 pmol / mg protein
Specific Binding (TSPO [1]; binders): 1.3 ± 0.5 pmol / mg protein
Substrate for transporter (ABCB1 (P-glycoprotein)): neither [^3H]PK 11195 nor [^3H]PBR8 was a substrate
Substrate for transporter (ABCC1): neither [^3H]PK 11195 nor [^3H]PBR8 was a substrate
Substrate for transporter (ABCG2): neither [^3H]PK 11195 nor [^3H]PBR8 was a substrate

SMILES: CC[C@@H](C)N([11CH3])C(=O)c1cc2ccccc2c(-c2ccccc2Cl)n1 [[^11C]-(R)-PK 11195]
Organ uptake (area under time-activity curve) ([3]; brain, binders (n = 5)): 18.8 ± 1.0 SUV • min
Organ uptake (area under time-activity curve) ([3]; brain, non-binders (n = 5)): 17.5 ± 2.0 SUV • min
Organ uptake (area under time-activity curve) ([3]; heart, binders (n = 5)): 59.8 ± 4.9 SUV • min
Organ uptake (area under time-activity curve) ([3]; heart, non-binders (n = 5)): 48.8 ± 2.8 SUV • min
Organ uptake (area under time-activity curve) ([3]; kidney, binders (n = 5)): 63.8 ± 3.2 SUV • min
Organ uptake (area under time-activity curve) ([3]; kidney, non-binders (n = 5)): 60.7 ± 12.3 SUV • min
Organ uptake (area under time-activity curve) ([3]; lung, binders (n = 5)): 25.6 ± 3.7 SUV • min
Organ uptake (area under time-activity curve) ([3]; lung, non-binders (n = 5)): 18.7 ± 2.5 SUV • min
Organ uptake (area under time-activity curve) ([3]; spleen, binders (n = 5)): 65.6 ± 9.3 SUV • min
Organ uptake (area under time-activity curve) ([3]; spleen, non-binders (n = 5)): 53.4 ± 11.4 SUV • min
Decrease of area under the curve by pre-blockade (TSPO [6]; brain): 14%
Area under the time-activity curve (TSPO [6]; brain, 5 to 20 min, baseline): 28.2 SUV • min
Area under the time-activity curve (TSPO [6]; brain, 5 to 20 min, pre-blocked with PBR28 5 mg/kg i.v.): 29.1 SUV • min
Time at which uptake declined to 50% of peak (TSPO [6]; brain): 30 min
Area under the time-activity curve (TSPO [6]; heart, 5 to 20 min, baseline): 75.1 SUV • min
Area under the time-activity curve (TSPO [6]; heart, 5 to 20 min, pre-blocked with PBR28 5 mg/kg i.v.): 33.6 SUV • min
Decrease of area under the curve by pre-blockade (TSPO [6]; kidney): 30%
Area under the time-activity curve (TSPO [6]; kidney, 5 to 20 min, baseline): 166.3 SUV • min
Area under the time-activity curve (TSPO [6]; kidney, 5 to 20 min, pre-blocked with PBR28 5 mg/kg i.v.): 60.5 SUV • min
Decrease of area under the curve by pre-blockade (TSPO [6]; lung): 31%
Area under the time-activity curve (TSPO [6]; lung, 5 to 20 min, baseline): 29.6 SUV • min
Area under the time-activity curve (TSPO [6]; lung, 5 to 20 min, pre-blocked with PBR28 5 mg/kg i.v.): 18.3 SUV • min
Time at which uptake declined to 50% of peak (TSPO [6]; other organs): ≤ 5 min
Area under the time-activity curve lower in pre-blocked than in baseline scans (TSPO [6]; peripheral organs (heart, lung, spleen, kidney), 5 to 20 min): 38 – 76%
Area under the time-activity curve (TSPO [6]; spleen, 5 to 20 min, baseline): 87.1 SUV • min
Area under the time-activity curve (TSPO [6]; spleen, 5 to 20 min, pre-blocked with PBR28 5 mg/kg i.v.): 20.6 SUV • min
Peak uptake of radioactivity in brain (TSPO [7]; after blockade with PBR28 5 mg/kg i.v.): 3.43 SUV
Peak uptake of radioactivity in brain (TSPO [7]; baseline): 1.64 SUV
Share of uptake in monkey brain that is specific (displaceable) (TSPO [5]; without correction for peripheral clearance, ref Petit-Taboue et al., 1991): about 50%
